Assay [1] has as its target T1, Adenosine receptor A3 (Homo sapiens, UniProt P0DMS8).
T1 sequence (P0DMS8 whole entry): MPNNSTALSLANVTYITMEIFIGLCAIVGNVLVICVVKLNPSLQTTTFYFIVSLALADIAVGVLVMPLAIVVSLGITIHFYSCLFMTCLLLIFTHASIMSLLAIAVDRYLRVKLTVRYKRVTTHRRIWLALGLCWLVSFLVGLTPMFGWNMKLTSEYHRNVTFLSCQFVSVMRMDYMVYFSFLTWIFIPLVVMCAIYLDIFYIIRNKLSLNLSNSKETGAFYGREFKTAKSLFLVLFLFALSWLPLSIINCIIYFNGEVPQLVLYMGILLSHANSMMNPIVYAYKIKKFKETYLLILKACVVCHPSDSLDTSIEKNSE
In words: Displacement of [125I]AB-MECA from human cloned adenosine A3 receptor expressed in CHO cells. It counts as cell-based. (In general: Loss of bound radioactivity is the signal in a displacement assay; it reports binding, not function.)

For assay [2], the target named is T2, Adenosine receptor A1 (Bos taurus, UniProt P28190).
T2 sequence (P28190 whole entry): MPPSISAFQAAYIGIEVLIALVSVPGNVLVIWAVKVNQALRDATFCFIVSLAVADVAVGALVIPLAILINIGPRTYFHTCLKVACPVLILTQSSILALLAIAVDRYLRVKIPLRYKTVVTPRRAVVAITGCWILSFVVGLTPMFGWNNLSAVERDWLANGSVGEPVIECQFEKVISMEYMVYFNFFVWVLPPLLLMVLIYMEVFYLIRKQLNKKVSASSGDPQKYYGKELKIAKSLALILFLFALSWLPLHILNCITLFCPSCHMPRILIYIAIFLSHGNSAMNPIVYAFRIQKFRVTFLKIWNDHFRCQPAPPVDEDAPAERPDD
In words: Displacement of [3H]DPCPX from bovine brain cortical membrane adenosine A1 receptor.

Assay [3] is filed under the species Bos taurus. In words: Displacement of [3H]CGS 21680 from bovine striatal membrane adenosine A2A receptor at 20 uM. In short, it runs like this:
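IC50 from five concentrations in triplicate, nonlinear regression; Ki via Cheng–Prusoff from four assays. Single-point values as percent inhibition at 20 μM.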

In assay [4] the target is T3, Adenosine receptor A1 (Homo sapiens) (UniProt P30542).
T3 sequence (whole entry): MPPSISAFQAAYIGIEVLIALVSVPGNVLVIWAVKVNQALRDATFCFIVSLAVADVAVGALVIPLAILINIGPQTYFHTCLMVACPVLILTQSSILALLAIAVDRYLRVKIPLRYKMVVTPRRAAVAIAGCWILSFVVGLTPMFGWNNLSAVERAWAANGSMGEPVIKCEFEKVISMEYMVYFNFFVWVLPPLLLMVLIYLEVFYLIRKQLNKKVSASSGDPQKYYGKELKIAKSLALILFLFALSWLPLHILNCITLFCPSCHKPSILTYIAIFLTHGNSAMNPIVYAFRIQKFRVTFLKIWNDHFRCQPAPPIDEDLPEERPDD
The assay can be described thus: Displacement of [3H]DPCPX from human cloned adenosine A1 receptor expressed in CHO cells at 10 uM. It counts as cell-based. In short, it runs like this: (§1)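 CHO cell membranes stably expressing hA1 or hA2A; radioligands [3H]DPCPX (hA1, Kd 3 nM) and [3H]NECA (hA2A, Kd 30 nM). IC50 from five displacer concentrations in triplicate, nonlinear regression; Ki by Cheng–Prusoff; four separate assays. Single-point values as percent inhibition of specific binding at 10 μM.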

For assay [5], the target named is T4, Adenosine receptor A2a (Homo sapiens, UniProt P29274). The assay can be described thus: Displacement of [3H]NECA from human cloned adenosine A2A receptor expressed in CHO cells. It counts as cell-based.
The nature of assay [6]: Displacement of [3H]CGS 21680 from bovine striatal membrane adenosine A2A receptor. The arrangement: species or system Bos taurus.
Assay [7] addresses T4, Adenosine receptor A2a. In words: Displacement of [3H]NECA from human cloned adenosine A2A receptor expressed in CHO cells at 10 uM. It counts as cell-based. In short, it runs like this:
as §1

Assay [8] addresses T5, Adenosine receptor A1 (Bos taurus) (UniProt P28190).
T5 sequence (whole entry): T2 sequence (P28190 whole entry)
The assay can be described thus: Displacement of [3H]DPCPX from bovine brain cortical membrane adenosine A1 receptor at 20 uM. In short, it runs like this: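 Bovine cerebral cortical membranes; [3H]DPCPX displacement (Kd 0.3 nM). IC50 from five displacer concentrations in triplicate; Ki by Cheng–Prusoff, mean of four assays.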

Assay [9] deals with T6, Adenosine receptor A3 (Homo sapiens) (UniProt P0DMS8).
T6 sequence (whole entry): T1 sequence (P0DMS8 whole entry)
In words: Displacement of [125I]AB-MECA from human cloned adenosine A3 receptor expressed in CHO cells at 1 uM. It counts as cell-based. In short, it runs like this:
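IC50 from five displacer concentrations, each in triplicate, by nonlinear regression; Ki by Cheng–Prusoff. Ki as mean of four separate assays, each in triplicate; single-point values as percent inhibition of specific binding at 1 μM.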

Assay [10] deals with T5, Adenosine receptor A1 (Bos taurus). The assay can be described thus: Displacement of [3H]DPCPX from bovine brain cortical membrane adenosine A1 receptor at 10 uM.
The species entered for assay [11] is Bos taurus. The assay can be described thus: Displacement of [3H]CGS 21680 from bovine striatal membrane adenosine A2A receptor at 10 uM.
For assay [12], the target named is T7, Adenosine receptor A1 (Homo sapiens, UniProt P30542).
T7 sequence (P30542 whole entry): T3 sequence (whole entry)
The assay can be described thus: Displacement of [3H]DPCPX from human cloned adenosine A1 receptor expressed in CHO cells. It counts as cell-based.

T4 sequence (P29274 whole entry): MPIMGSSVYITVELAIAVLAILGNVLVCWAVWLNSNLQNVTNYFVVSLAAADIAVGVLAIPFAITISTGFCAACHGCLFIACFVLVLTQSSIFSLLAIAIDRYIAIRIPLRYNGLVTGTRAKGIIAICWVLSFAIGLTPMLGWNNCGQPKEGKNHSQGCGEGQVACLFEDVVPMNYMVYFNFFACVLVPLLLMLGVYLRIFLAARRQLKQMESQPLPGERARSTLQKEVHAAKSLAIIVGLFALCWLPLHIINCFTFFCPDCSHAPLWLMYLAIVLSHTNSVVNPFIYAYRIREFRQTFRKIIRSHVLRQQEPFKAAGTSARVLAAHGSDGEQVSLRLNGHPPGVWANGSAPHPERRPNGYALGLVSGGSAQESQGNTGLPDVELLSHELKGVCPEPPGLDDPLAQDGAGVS

Turning to `O=C(c1ccccc1)N(C(=O)c1ccccc1)c1nc2ncccc2n2c(=O)n(-c3ccccc3)nc12`, the Ki (usually a dissociation constant, usually derived from enzyme kinetics or from competition with a known ligand) in assay [1] was 335 nM; in assay [2], 70.7 nM. The compound also gave an Activity in assay [3] of 12%.
On to `O=c1n(-c2ccccc2)nc2c(NC3CCCC3)nc3ncccc3n12`, for which the Ki in assay [1] is 8.4 nM; in assay [5] it was 208 nM; in assay [2], 0.47 nM; in assay [6], 510 nM. Besides, the Activity in assay [4] came out at 36%.
`O=c1n(-c2ccccc2)nc2c(NC3CCCCC3)nc3c([N+](=O)[O-])cccc3n12` yielded a Ki in [1] of 281 nM. This counts as sub-micromolar.
As for `O=C(Cc1ccccc1)Nc1nc2ncccc2n2c(=O)n(-c3ccccc3)nc12`, the Ki stood at 11.7 nM in assay [1], 208 nM in [5], 7.15 nM in [2] and 414 nM in assay [6]. This compound also displayed an Activity in assay [4] of 37%.
As to `O=c1[nH]c2ncccc2n2c(=O)n(-c3ccccc3)nc12`, the Ki in [1] stood at 251 nM; in assay [2], 145 nM. Besides, the figures for the Activity in assay [7] and in [3] were 0% and 12%, respectively.
With `Nc1nc2ncccc2n2c(=O)n(-c3ccc(O)cc3)nc12`, the Ki turned out to be 1340 nM in assay [1], 112 nM in assay [2] and 832 nM in assay [6].
For `O=C(Nc1nc2ncccc2n2c(=O)n(-c3ccccc3)nc12)c1ccccc1`, the Ki in assay [1] amounted to 70.3 nM; in assay [5], 2240 nM; in [2] it was 152 nM; in [6] it was 7100 nM. The compound further yielded an Activity in assay [4] of 8%.
For `COc1ccc(-n2nc3c(N)nc4ncccc4n3c2=O)cc1`, the Ki amounted to 158 nM in assay [1], 1100 nM in assay [2] and 413 nM in [6].
For the compound `O=c1n(-c2ccccc2)nc2c(NC3CCCC3)nc3c([N+](=O)[O-])cccc3n12`, the Ki in assay [1] was 116 nM.
On to `CCOC(=O)c1ccc(-n2nc3c(=O)[nH]c4ncccc4n3c2=O)cc1`, for which the results for the Activity in assay [8], in assay [3] and in assay [9] were 16%, 0% and 0%, respectively.
As to `CC(=O)Nc1nc2ncccc2n2c(=O)n(-c3ccccc3)nc12`, the Ki came to 138 nM in assay [1] and 14 nM in [2]. In assay [3], this compound showed an Activity of 59%.
With `COc1ccc(-n2nc3c(NC(C)=O)nc4c([N+](=O)[O-])cccc4n3c2=O)cc1`, the figures for the Activity in [10], in [11] and in assay [9] were 0%, 7% and 36%, respectively.
Turning to `O=c1n(-c2ccccc2)nc2c(NC3CCCCC3)nc3ncccc3n12`, the Ki turned out to be 15.5 nM in assay [1], 211 nM in [5], 0.38 nM in assay [2] and 199 nM in [6]. The compound also showed an Activity in assay [4] of 37%.
`COc1ccc(-n2nc3c(=O)[nH]c4ncccc4n3c2=O)cc1`: the results for the Ki in [1] and in assay [12] were 3.3 nM and 114 nM, respectively. Further, the Activity in assay [8] is 26%; in assay [3], 0%.
For the compound `O=c1[nH]c2c([N+](=O)[O-])cccc2n2c(=O)n(-c3ccccc3)nc12`, the affinity in [1] corresponds to a Ki of 279 nM.
In assay [1], `COc1ccc(-n2nc3c(NC(C)=O)nc4ncccc4n3c2=O)cc1` displayed an inhibition constant Ki of 41 nM. The Activity was 48% in assay [4], 29% in assay [7], 56% in [8] and 19% in [3].
Regarding `O=C(c1ccccc1)N(C(=O)c1ccccc1)c1nc2c([N+](=O)[O-])cccc2n2c(=O)n(-c3ccccc3)nc12`, the values for the Activity in [10], in [11] and in assay [9] were 39%, 0% and 27%, respectively.
Take `CC(=O)Nc1nc2c([N+](=O)[O-])cccc2n2c(=O)n(-c3ccccc3)nc12`: the Activity in [11] was found to be 36%; in assay [9], 18%.
As for `Nc1nc2ncccc2n2c(=O)n(-c3ccc(F)cc3)nc12`, the Ki was determined as 490 nM in assay [1], 181 nM in assay [2] and 1510 nM in [6].
In turn, `Nc1nc2c([N+](=O)[O-])cccc2n2c(=O)n(-c3ccc(O)cc3)nc12` gave an Activity in assay [9] of 45%.
As to `CCOC(=O)c1ccc(-n2nc3c(N)nc4ncccc4n3c2=O)cc1`, the Activity in assay [8] is 39%; in assay [3] it was 17%; in [9], 0%.
Take `COc1ccc(-n2nc3c(NC(=O)c4ccccc4)nc4c([N+](=O)[O-])cccc4n3c2=O)cc1`: the results for the Activity in assay [10] and in [11] were 35% and 15%, respectively.
Turning to `COc1ccc(-n2nc3c(N(C(=O)c4ccccc4)C(=O)c4ccccc4)nc4ncccc4n3c2=O)cc1`, the inhibition constant Ki in assay [1] came to 7.75 nM. Moreover, the Activity was determined as 0% in assay [4], 0% in [7], 17% in assay [8] and 0% in assay [3].
As for `O=C(O)c1ccc(-n2nc3c(=O)[nH]c4ncccc4n3c2=O)cc1`, the Activity in [8] is 30%; in [3], 7%; in [9] it was 0%.
Regarding `Nc1nc2ncccc2n2c(=O)n(-c3ccccc3)nc12`, the results for the Ki in assay [1], in [2] and in assay [6] were 656 nM, 3.1 nM and 92.6 nM, respectively.
On to `COc1ccc(-n2nc3c(N(C(=O)c4ccccc4)C(=O)c4ccccc4)nc4c([N+](=O)[O-])cccc4n3c2=O)cc1`, for which the Activity worked out at 20% in assay [10] and 0% in [11].
The matching figures for `O=C(Nc1nc2c([N+](=O)[O-])cccc2n2c(=O)n(-c3ccccc3)nc12)c1ccccc1`: 32% and 0%.
As for `O=c1[nH]c2ncccc2n2c(=O)n(-c3ccc(O)cc3)nc12`, in assay [2], the Ki was 449 nM. Moreover, the Activity in assay [3] is 0%; in [9], 32%.
Take `O=c1[nH]c2ncccc2n2c(=O)n(-c3ccc(F)cc3)nc12`: the Ki in assay [1] was 590 nM; in assay [2], 306 nM. In addition, in assay [3], the Activity was 26%.
In assay [6], `CCCn1c(=O)c2[nH]c(C3CCCC3)nc2n(CCC)c1=O` [1,3-DIPROPYL-8-CYCLOPENTYLXANTHINE [DPCPX]] gave a Ki of 337 nM.
As to `O=c1[nH]c2c([N+](=O)[O-])cccc2n2c(=O)n(-c3ccc(O)cc3)nc12`, the Activity in [9] worked out at 21%.
